Laboratory results from ChEMBL document CHEMBL4257550, “Novel hybrids derived from aspirin and chalcones potently suppress colorectal cancer in vitro and in vivo” (Medchemcomm, 2018).
pIC50: −log10 of the molar value. Calls of active or inactive are those of the source. The rule behind the calls is not given here.

How the values were obtained:
DLD-1 [1] = experiment: Antiproliferative activity against human DLD1 cells after 72 hrs by MTT assay; format: functional, cell-based; details: DLD-1, 72 h
Procedure, shortened: (§1)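 HCT-8, DLD-1 and CCD841 cells seeded in 96-well plates, exposed to vehicle or compound for 72 h. MTT (5 mg/mL in PBS) added for a further 4 h, formazan dissolved in DMSO, absorbance read at 570 nm. IC50 taken as the concentration inhibiting 50% of proliferation; mean ± SD of three independent experiments.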

HCT-8 [2] = experiment: Antiproliferative activity against human HCT8 cells after 72 hrs in presence of ASA by MTT assay; format: functional, cell-based; details: HCT-8, 72 h; procedure, shortened: as §1
DLD-1 [3] = experiment: Antiproliferative activity against human DLD1 cells after 72 hrs in presence of ASA by MTT assay; format: functional, cell-based; details: DLD-1, 72 h; procedure, shortened: as §1
HCT-8 [4] = experiment: Antiproliferative activity against human HCT8 cells after 72 hrs by MTT assay; format: functional, cell-based; details: HCT-8, 72 h; procedure, shortened: as §1
HCT-8 [5] = experiment: Antiproliferative activity against human HCT8 cells at 10 uM after 72 hrs by MTT assay relative to control; format: functional
Procedure, shortened: (§2)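 Cells treated with or without compound at 10 μM for 72 h, proliferation measured by MTT (4 h, formazan in DMSO, 570 nm). Inhibition (%) relative to untreated cells; mean ± SD of three independent experiments.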

DLD-1 [6] = experiment: Antiproliferative activity against human DLD1 cells at 10 uM after 72 hrs by MTT assay relative to control; format: functional; procedure, shortened: as §2
[7] = Cytotoxicity against human CCD-841 cells after 72 hrs by MTT assay; format: cell-based; details: CCD-841, 72 h; procedure, shortened: as §1
HCT-8 [8] = experiment: Induction of reactive oxygen species generation in human HCT8 cells at 2.5 to 10 uM after 24 hrs by DCFH-DA staining based flow cytometry; format: functional, cell-based
Procedure, shortened: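 HCT-8 cells exposed to 0, 2.5, 5 or 10 μM for 24 h, loaded with 10 μM DCFH-DA at 37 °C for 20 min, washed three times in PBS. Intracellular ROS as DCF fluorescence by flow cytometry, Ex/Em 488/530 nm.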

HCT-8 [9] = experiment: Induction of apoptosis in human HCT8 cells after 24 hrs by Annexin V-FITC/propidium iodide staining based flow cytometry; format: functional, cell-based
HCT-8 [10] = experiment: Cell cycle arrest in human HCT8 cells assessed as accumulation at S phase at 5 uM after 24 hrs by propidium iodide staining based flow cytometry (reference value: 36.19%); format: functional
HCT-8 [11] = experiment: Induction of apoptosis in human HCT8 cells assessed as late apoptotic cells at 10 uM after 24 hrs by Annexin V-FITC/propidium iodide staining based flow cytometry (reference value: 2.4%); format: functional
[12] = Selectivity index, ratio of IC50 for human CCD-841 cells to IC50 for HCT8 human cells; format: toxicity; details: CCD-841 cells versus HCT8 cells, read-out: Ratio IC50
Procedure, shortened: (§3)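 Ratio of the CCD841 MTT IC50 to the HCT-8 or DLD-1 IC50, each IC50 from a 72 h MTT assay (570 nm), mean of three independent experiments.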

HCT-8 [13] = experiment: Antitumor activity against human HCT8 cells xenografted in BALB/c mouse assessed as reduction in tumor weight at 60 mg/kg, ip administered daily for 32 days measured every 4 days during compound dosing relative to control; format: functional; design: scale not given: the % may be the effect or the level left
Procedure, shortened: (§4)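 Male BALB/c nude mice (5–6 weeks, 18–20 g) inoculated s.c. with 1 × 10^7 HCT-8 cells. At tumours of 180–200 mm³, mice randomized and dosed i.p. daily for 32 days with 60 mg/kg or an equal volume of Tween 80/PBS (5:95) vehicle. Caliper length and width every 4 days, TV = width² × length/2. Tumour weight and body weight also recorded; n = 6 per group, mean ± SD.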

HCT-8 [14] = experiment: Cell cycle arrest in human HCT8 cells assessed as accumulation at G2 phase at 5 uM after 24 hrs by propidium iodide staining based flow cytometry (reference value: 23.77%); format: functional
HCT-8 [15] = experiment: Cell cycle arrest in human HCT8 cells assessed as accumulation at G1 phase at 5 uM after 24 hrs by propidium iodide staining based flow cytometry (reference value: 48.08%); format: functional
HCT-8 [16] = experiment: Cell cycle arrest in human HCT8 cells assessed as accumulation at G2 phase at 10 uM after 24 hrs by propidium iodide staining based flow cytometry (reference value: 23.77%); format: functional
HCT-8 [17] = experiment: Induction of apoptosis in human HCT8 cells assessed as late apoptotic cells at 2.5 uM after 24 hrs by Annexin V-FITC/propidium iodide staining based flow cytometry (reference value: 2.4%); format: functional
HCT-8 [18] = experiment: Cell cycle arrest in human HCT8 cells assessed as accumulation at S phase at 2.5 uM after 24 hrs by propidium iodide staining based flow cytometry (reference value: 36.19%); format: functional
HCT-8 [19] = experiment: Cell cycle arrest in human HCT8 cells assessed as accumulation at G0/G1 phase after 24 hrs by propidium iodide staining based flow cytometry; format: functional
HCT-8 [20] = experiment: Induction of apoptosis in human HCT8 cells assessed as early apoptotic cells at 10 uM after 24 hrs by Annexin V-FITC/propidium iodide staining based flow cytometry (reference value: 0.25%); format: functional
HCT-8 [21] = experiment: Cell cycle arrest in human HCT8 cells assessed as accumulation at G1 phase at 10 uM after 24 hrs by propidium iodide staining based flow cytometry (reference value: 48.08%); format: functional
HCT-8 [22] = experiment: Induction of apoptosis in human HCT8 cells assessed as increase in cleaved PARP expression after 24 hrs by Western blotting analysis; format: functional, cell-based
Procedure, shortened: (§5)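 HCT-8 cells (1 × 10^6/well, six-well plates) left overnight, then given 0.1% DMSO or compound (0, 2.5, 5, 10 μM) for 24 h. Lysed 30 min at 4 °C, cleared at 15000 rpm, protein by BCA. 20 μg per lane on 7.5% SDS-PAGE, moved to PVDF, blocked in 5% milk/TBS-0.05% Tween 20. Probed for caspase 3, cleaved caspase 3, PARP, cleaved PARP and GAPDH; ECL detection.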

HCT-8 [23] = experiment: Cell cycle arrest in human HCT8 cells assessed as accumulation at G2 phase at 2.5 uM after 24 hrs by propidium iodide staining based flow cytometry (reference value: 23.77%); format: functional
HCT-8 [24] = experiment: Induction of apoptosis in human HCT8 cells assessed as increase in cleaved caspase3 expression after 24 hrs by Western blotting analysis; format: functional, cell-based; procedure, shortened: as §5
HCT-8 [25] = experiment: Induction of apoptosis in human HCT8 cells assessed as late apoptotic cells at 5 uM after 24 hrs by Annexin V-FITC/propidium iodide staining based flow cytometry (reference value: 2.4%); format: functional
Mus musculus = experiment: Toxicity in BALB/c mouse xenografted with human HCT8 cells assessed as change in body weight at 60 mg/kg, ip administered daily for 32 days; format: organism-based; details: in vivo, 768 h; procedure, shortened: as §4
[26] = Selectivity index, ratio of IC50 for human CCD-841 cells to IC50 for DLD1 human cells; format: toxicity; details: CCD-841 cells versus DLD1 cells; procedure, shortened: as §3
HCT-8 [27] = experiment: Cell cycle arrest in human HCT8 cells assessed as accumulation at S phase at 10 uM after 24 hrs by propidium iodide staining based flow cytometry (reference value: 36.19%); format: functional
HCT-8 [28] = experiment: Cell cycle arrest in human HCT8 cells assessed as accumulation at G1 phase at 2.5 uM after 24 hrs by propidium iodide staining based flow cytometry (reference value: 48.08%); format: functional
HCT-8 [29] = experiment: Antitumor activity against human HCT8 cells xenografted in BALB/c mouse assessed as reduction in tumor volume at 60 mg/kg, ip administered daily for 32 days measured every 4 days during compound dosing; format: functional, organism-based; procedure, shortened: as §4
HCT-8 [30] = experiment: Induction of apoptosis in human HCT8 cells assessed as early apoptotic cells at 5 uM after 24 hrs by Annexin V-FITC/propidium iodide staining based flow cytometry (reference value: 0.25%); format: functional
HCT-8 [31] = experiment: Induction of apoptosis in human HCT8 cells assessed as early apoptotic cells at 2.5 uM after 24 hrs by Annexin V-FITC/propidium iodide staining based flow cytometry (reference value: 0.25%); format: functional

COc1ccc(O)c(/C=C/C(=O)c2ccc(Cl)cc2)c1
pIC50 (DLD-1 [1]): 4.83 | pIC50 (HCT-8 [2]): 5.20 | pIC50 (DLD-1 [3]): 5.16 | pIC50 (HCT-8 [4]): 4.71

CC(=O)Oc1ccccc1C(=O)Oc1ccccc1/C=C/C(=O)c1ccc(Br)cc1
Activity (HCT-8 [5]): Active | Activity (DLD-1 [6]): Active

O=c1[nH]cc(F)c(=O)[nH]1 [FLUOROURACIL]
pIC50 [7]: 4.45

CC(=O)Oc1ccccc1C(=O)Oc1ccccc1/C=C/C(=O)c1ccc(C#N)cc1
Activity (HCT-8 [5]): Active | Activity (DLD-1 [6]): Active

CC(=O)Oc1ccccc1C(=O)Oc1ccccc1/C=C/C(=O)c1ccc([N+](=O)[O-])cc1
Activity (HCT-8 [5]): >50% | Activity (DLD-1 [6]): >50%

CC(=O)Oc1ccccc1C(=O)Oc1ccc(F)cc1/C=C/C(=O)c1ccc(Cl)cc1
pIC50 (DLD-1 [1]): 5.46 | Activity (HCT-8 [5]): >50% | pIC50 (HCT-8 [4]): 5.57 | Activity (DLD-1 [6]): >50%

CC(=O)Oc1ccccc1C(=O)Oc1ccccc1/C=C/C(=O)c1ccc(C)cc1
Activity (HCT-8 [5]): Active | Activity (DLD-1 [6]): Active

CC(=O)Oc1ccccc1C(=O)O [ASPIRIN]
pIC50 (DLD-1 [1]): < 4.00 | pIC50 (HCT-8 [4]): < 4.00

COc1ccc(OC(=O)c2ccccc2OC(C)=O)c(/C=C/C(=O)c2ccc(Cl)cc2)c1
pIC50 (DLD-1 [1]): 5.57 | Activity (HCT-8 [8]): Active | Activity (HCT-8 [9]): Dose-dependent effect | Activity (HCT-8 [10]): 38.16% | Activity (HCT-8 [11]): 37.01% | selectivity ratio [12]: 8 | Activity (HCT-8 [13]): 42% | Activity (HCT-8 [5]): >50% | Activity (HCT-8 [14]): 10.82% | Activity (HCT-8 [15]): 51.03% | Activity (HCT-8 [16]): 8.77% | pIC50 [7]: 4.71 | Activity (HCT-8 [17]): 6.41% | Activity (HCT-8 [18]): 34.16% | Activity (HCT-8 [19]): Dose-dependent effect | Activity (HCT-8 [20]): 21.46% | Activity (HCT-8 [21]): 56.46% | Activity (HCT-8 [22]): Dose-dependent effect | Activity (HCT-8 [23]): 17.76% | Activity (HCT-8 [24]): Dose-dependent effect | Activity (HCT-8 [25]): 13.49% | Activity (Mus musculus): Non-Toxic | selectivity ratio [26]: 7.2 | Activity (HCT-8 [27]): 34.77% | pIC50 (HCT-8 [4]): 5.62 | Activity (HCT-8 [28]): 48.08% | Activity (DLD-1 [6]): >50% | Activity (HCT-8 [29]): Active | Activity (HCT-8 [30]): 14.22% | Activity (HCT-8 [31]): 9.7%

COc1ccc(C(=O)/C=C/c2ccccc2OC(=O)c2ccccc2OC(C)=O)cc1
Activity (HCT-8 [5]): Active | Activity (DLD-1 [6]): Active

CC(=O)Oc1ccccc1C(=O)Oc1ccccc1/C=C/C(=O)c1ccc(Cl)cc1
Activity (HCT-8 [5]): >50% | Activity (DLD-1 [6]): >50%

CC(=O)Oc1ccccc1C(=O)Oc1ccc(Cl)cc1/C=C/C(=O)c1ccc(Cl)cc1
Activity (HCT-8 [5]): Active | Activity (DLD-1 [6]): Active

COc1cccc(/C=C/C(=O)c2ccc(Cl)cc2)c1OC(=O)c1ccccc1OC(C)=O
Activity (HCT-8 [5]): Active | Activity (DLD-1 [6]): Active

COc1ccc(/C=C/C(=O)c2ccc(Cl)cc2)c(OC(=O)c2ccccc2OC(C)=O)c1
Activity (HCT-8 [5]): Active | Activity (DLD-1 [6]): Active

CC(=O)Oc1ccccc1C(=O)Oc1ccc(C)cc1/C=C/C(=O)c1ccc(Cl)cc1
Activity (HCT-8 [5]): Active | Activity (DLD-1 [6]): Active

O=C(/C=C/c1cc(F)ccc1O)c1ccc(Cl)cc1
pIC50 (DLD-1 [1]): 4.88 | pIC50 (HCT-8 [2]): 5.03 | pIC50 (DLD-1 [3]): 5.10 | pIC50 (HCT-8 [4]): 4.59

CC(=O)Oc1ccccc1C(=O)Oc1ccc(Br)cc1/C=C/C(=O)c1ccc(Cl)cc1
Activity (HCT-8 [5]): Active | Activity (DLD-1 [6]): Active
